# SR-BI DiI-HDL act: SR-BI HDL lipid transfer activation | CHO ldlA[mSR-BI] cells, DiI-HDL uptake fluorescence, 3 h; 100 = double the neutral-control signal | actives 0.096% (n = 320,000) | activation, % at 12.5 µM;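 active = mean replicate activation of at least 60% and every replicate at or above 60%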;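 note: 0% = median plate neutral-control signal and 100% = twice that signal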
#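 material = CHO ldlA[mSR-BI] cells | medium = Ham's F12 with 0.5% BSA, HEPES 25 mM, pH 7.4 | reagent = fluorescent DiI-HDL, 10 µg/mL final | compound dosing = single-point compound dose | incubation = 3 h, 37 °C | measured by = bottom-read fluorescence, 550/595 nm | measure = HDL uptake via cellular fluorescence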
# CAL PDZ FP-1: CAL PDZ (human) peptide binding inhibition; inhibition, % at 24.9 µM; Q9HD26; purified CAL PDZ, TMR-peptide fluorescence polarization, 1 h; actives 0.92% (n = 300,000);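 active = mean inhibition of at least 30% with at least half of replicates also reaching 30%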;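 note: 0% = DMSO neutral control and 100% = excess unlabeled competitor peptide PRC23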
# ATG4B inh: inhibitors of human ATG4B cysteine protease | Q9Y4P1 | ATG4B cleavage of LC3-PLA2, NBD-HPC fluorescence, 1 h | AID 504462 | inhibition, % at 8.33 µM | actives 0.51% (n = 340,000); in the data active = inhibition above about 40%
# Target sequence (Q9Y4P1 whole entry, looked up): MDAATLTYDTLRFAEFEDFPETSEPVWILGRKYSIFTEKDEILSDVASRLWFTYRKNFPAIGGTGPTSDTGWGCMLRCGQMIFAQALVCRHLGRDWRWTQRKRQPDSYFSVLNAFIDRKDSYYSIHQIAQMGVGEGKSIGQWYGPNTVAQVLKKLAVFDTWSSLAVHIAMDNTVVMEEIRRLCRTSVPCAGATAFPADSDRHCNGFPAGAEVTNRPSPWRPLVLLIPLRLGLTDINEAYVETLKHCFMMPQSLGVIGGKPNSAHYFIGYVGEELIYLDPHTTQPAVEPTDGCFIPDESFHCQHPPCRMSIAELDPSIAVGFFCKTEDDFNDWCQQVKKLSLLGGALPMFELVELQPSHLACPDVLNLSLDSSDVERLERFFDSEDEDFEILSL
# CAL PDZ FP-2: human CAL PDZ-peptide interaction inhibition; Q9HD26; purified CAL PDZ, TMR-peptide fluorescence polarization, 1 h; inhibition, % at 20 µM; actives 0.02% (n = 330,000); AID 504414;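 active = highest replicate inhibition of at least 40%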;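 note: plate controls were DMSO neutral control wells for no effect and unlabeled competitor peptide control wells for full effect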
#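 material = purified tagged CAL PDZ domain construct (CerCALP) | buffer or medium = sodium phosphate/NaCl buffer pH 7.4 with TCEP, IgG, Thesit | reagent = TMR-labelled reporter peptide T*-PRC34 bound in PDZ groove | incubation = 1 h room-temperature incubation prior to read | measured by = fluorescence polarization (mP) | evaluation = percent inhibition from loss of millipolarization | control set = unlabelled peptide and DMSO controls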
# SR-BI DiI inh: mouse SR-BI HDL lipid transfer inhibition. actives 0.96% (n = 320,000). ldlA[mSR-BI] CHO cells, DiI-HDL uptake fluorescence, 3 h. Q61009. inhibition, % at 12.5 µM;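 active = mean replicate inhibition of at least 70% and a set share of replicates each scoring 70 or more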;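 note: 0% = median of neutral control wells and 100% = median of positive control wells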
# ATG4B conf: confirmation of human ATG4B inhibitors; shares compounds with ATG4B inh; ATG4B protease fluorescent substrate cleavage assay; inhibition, % at 8.33 µM; actives 92% (n = 320); AID 504757; in the data active = inhibition above about 39%
# PLA2 counter: inhibits human PLA2, flagging false ATG4B inhibitors; shares compounds with ATG4B inh; purified PLA2, NBD-C6-HPC fluorescence, 45 min; actives 66% (n = 1,600); inhibition, % at 8.33 µM; AID 588402; in the data active = inhibition above about 50%
# An asterisk follows results filed as active; nt = no result shown. A selection: hits, their analogues and other compounds. The true share with any hit is near 2.3%.
SMILES,SR-BI DiI-HDL act,CAL PDZ FP-1,ATG4B inh,CAL PDZ FP-2,SR-BI DiI inh,PLA2 counter,others
Cc1ccc(C(=O)c2cnc3ccccc3c2-c2ccccc2)cc1,-43,0,69*,-2,43,82*,
Cc1ccccc1NC(=O)c1sc2nc(N3CCOCC3)c3c(c2c1N)CCCC3,-69,0,24,-2,69,nt,
O=[N+]([O-])c1cccc(N(CC2CO2)S(=O)(=O)c2ccccc2)c1 (configuration not stated),11,-7,13,0,-11,nt,
CCOC(=O)c1ccc(/C=C2/C=C(c3ccccc3)N(c3ccc(Cl)c(C(=O)O)c3)C2=O)cc1,2,nt,56*,-3,-2,41,ATG4B conf=77*
CC(C)CCn1c2ccccc2c2cc(CC(N)=O)ccc21,-13,-2,68*,1,13,77*,
O=C(CCC1CCCC1)NNC(=O)c1ccccc1O,-57,-2,9,-3,57,nt,
C[C@@H]1CC[C@@]23COC(=O)C2=CCC[C@@H]3[C@@]1(C)CC/C(=C/CO)CO,15,5,-14,-1,-15,nt,
O=C(COc1ccc(C(=O)c2ccccc2)cc1)NCC1CCCCC1,-2,6,46*,-3,2,14,
COc1cccc(-n2c(SCc3cc(=O)oc4cc(O)c(O)cc34)nc3ccccc3c2=O)c1,10,-3,99*,-3,-10,100*,
Cc1ccccc1C(=O)N1CCc2cc(-c3csc(NC(=O)CN4CCCC4)n3)ccc21,-50,-5,-3,-3,50,nt,
O=[N+]([O-])c1ccc(Nc2nc(N/N=C/c3cccc(F)c3)nc(N3CCCC3)n2)cc1,-34,-4,12,-2,34,nt,
CCOc1ccccc1N1CCN(C2=C(NS(=O)(=O)c3cccs3)C(=O)c3ccccc3C2=O)CC1,-81,-2,57*,0,81*,65*,
NC(=O)c1ccc(Oc2ccc(Cl)c3ccccc23)c([N+](=O)[O-])c1,-40,-5,62*,-1,40,54*,
CC(=O)Nc1ccc(NC(=O)CSc2ccc3nnc(-c4ccccn4)n3n2)cc1,-3,8,-5,-2,3,nt,
O=C(Nc1cccc(NC(=O)c2ccccc2)n1)c1ccccc1,-49,-6,-12,-3,49,nt,
CCCC1=NN2C(=N)/C(=C\c3cc(C)n(-c4cc(C)cc(C)c4)c3C)C(=O)N=C2S1,-39,-1,58*,0,39,55*,
CCN(CC)C(=O)CSc1nc2c(sc(=S)n2-c2ccc(C)cc2C)c(=O)[nH]1,7,-3,-10,-2,-7,nt,
CCOc1cc(C(=O)NCc2ccccc2)ccc1OCC(=O)N1CCOCC1,7,nt,3,0,-7,nt,
CCCCCCCCCCCCCCCC(O)C[N+](C)(C)CCO (configuration not stated),9,0,55*,0,-9,47,ATG4B conf=56*
NCCNC(=O)c1c(O)c2cccc3c2n(c1=O)CCC3,13,-2,1,0,-13,nt,
O=c1c2ccccc2nc(-c2ccoc2)n1CCc1ccccc1,-6,-1,42*,-3,6,36,ATG4B conf=65*
Cc1ccc(S(=O)(=O)N(CC(=O)NCCC2=CCCCC2)Cc2ccccc2)cc1,9,-1,14,0,-9,nt,
O=C(NCc1ccc(Cl)cc1Cl)C1CCN(S(=O)(=O)c2ccc3c(c2)OCCCO3)CC1,-13,nt,42*,-1,13,55*,
O=C1Nc2ccc(F)cc2C12Nc1ccccc1-c1nnc(SCc3ccccc3Cl)nc1O2 (configuration not stated),15,-2,43*,-2,-15,77*,
C=CCNC(=O)c1onc(CS(=O)(=O)c2cc(C)cc(C)c2)c1C(=O)NCC=C,3,-2,-2,0,-3,nt,
C=C1c2nc3ccccc3n2C=C(c2ccc(C)cc2)N1c1ccccc1,-46,-1,7,1,46,nt,
COc1ccc(OC)c(-c2cc(C(=O)N3CCc4ccccc4C3)no2)c1,-23,-6,49*,nt,23,56*,
Cn1nc(-c2ccccn2)nc2c(=O)n(C)c(=O)nc1-2,14,-2,79*,0,6,-12,ATG4B conf=24
COc1cc(C(=O)Nc2cccc3c2CCCC3)cc(OC)c1OC,-26,-4,5,-1,26,nt,
